Results on eight molecules are retold here after ChEMBL document CHEMBL1128719, “The synthesis, structure-activity, and structure-side effect relationships of a series of 8-alkoxy- and 5-amino-8-alkoxyquinolone antibacterial agents” (J Med Chem, 1995).

Data set [1] has as its system Staphylococcus aureus. Kind of data set: In vitro antibacterial activity was tested for Staphylococcus aureus H228. It is filed as functional. The method in brief: (§1)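 Microtitration (microdilution) MIC determination in μg/mL against a panel of Gram-positive, Gram-negative and anaerobic organisms. Values come from duplicate or triplicate experiments and are stated accurate to ±50%.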

The subject of data set [2] is Pseudomonas aeruginosa. In words: In vitro antibacterial activity was tested for Pseudomonas aeruginosa UI-18. It is filed as functional. The method in brief:
as §1

Data set [3] deals with Providencia rettgeri. Kind of data set: In vitro antibacterial activity was tested for Providencia rettgeri H1771. It is filed as functional. An outline of the steps:
as §1

The test system of data set [4] is Streptococcus pyogenes. In words: In vitro antibacterial activity was tested for Streptococcus pyogenes C203. It counts as functional. The method in brief: as §1
The test system of data set [5] is Staphylococcus aureus. Kind of data set: In vitro antibacterial activity was tested for Staphylococcus aureus UC-76. It counts as functional. The method in brief:
as §1

The test system of data set [6] is Clostridioides difficile. In words: In vitro antibacterial activity was tested for Clostridium diff CD1-1. It is filed as functional.
The test system of data set [7] is Bacteroides fragilis. In words: In vitro antibacterial activity against Bacteroides fragilis BFA. It is filed as functional. The method in brief: as §1
Data set [8] relates to Clostridium perfringens. In words: In vitro antibacterial activity against Clostridium perfringens CP 3-1. It is filed as functional.
In data set [9] the test system is Enterobacter cloacae. Kind of data set: In vitro antibacterial activity was tested for Enterobacter cloacae HA2646. It counts as functional.
Data set [10] deals with Escherichia coli. Kind of data set: In vitro antibacterial activity was tested for Escherichia coli Vogel. It is filed as functional. An outline of the steps:
as §1

The test system of data set [11] is Cutibacterium acnes. In words: In vitro antibacterial activity was tested for Propion acnes PA5-1. It is filed as functional. The method in brief:
as §1

In data set [12] the test system is Klebsiella pneumoniae. In words: In vitro antibacterial activity was tested for Klebsiella pneumoniae MGH-2. It is filed as functional. An outline of the steps:
as §1

Data set [13] has as its system V79. Kind of data set: Clonogenic cytotoxicity against Chinese hamster V-79 cells. It counts as functional, cell-based. The note with it: Cricetulus griseus.
In data set [14] the test system is Escherichia coli. Kind of data set: In vitro antibacterial activity was tested for Escherichia coli H560. It is filed as functional. The method in brief: as §1
For data set [15], the system named is Enterococcus faecalis. In words: In vitro antibacterial activity was tested for Streptococcus faecalis MGH-2. It is filed as functional. The method in brief: as §1
In data set [16] the test system is Streptococcus pneumoniae. Kind of data set: In vitro antibacterial activity was tested for Streptococcus pneumoniae SV-1. It counts as functional. An outline of the steps:
as §1

The test system of data set [17] is Peptoniphilus asaccharolyticus. Kind of data set: In vitro antibacterial activity was tested for Pepto asac PA 3-1. It is filed as functional. An outline of the steps:
as §1

For data set [18], the species on record is Mus musculus. In words: Phototoxic skin reaction in depilated female CD-1 mice. It counts as functional. The method in brief: (§2)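 Female CD-1 mice, depilated, given a single oral or subcutaneous dose. UVA (320–400 nm) exposure for 3 h, starting 1 h post-dose. Initial doses were 30, 100 and 300 mg/kg. PTD50 (dose giving phototoxic skin reaction in 50% of mice) derived by probit method. First day of positive reaction and no-effect dose taken from raw data.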

The species named for data set [19] is Mus musculus. Kind of data set: Phototoxic skin reaction in depilated female CD-1 mice. The note with it: in vivo. It counts as toxicity, organism-based. An outline of the steps:
as §2

≈ marks a conversion by molar mass, not a printed value. A value given as a limit tells only on which side of the number the result lay.

The MIC is the smallest concentration in the dilution series that meets the test's criterion for growth inhibition. Lower therefore signals greater potency. As usually defined, the IC50 is the point on the concentration scale where inhibition reaches its midpoint. As for `COc1c(N2CCC(N)CC2)c(F)c(N)c2c(=O)c(C(=O)O)cn(C3CC3)c12`, the minimum inhibitory concentration (MIC) stood at 0.05 µg/mL (≈ 0.128 µM) in [1]; 1.6 µg/mL (≈ 4.1 µM) in data set [2]; 0.4 µg/mL (≈ 1.02 µM) in data set [3]; 0.025 µg/mL (≈ 0.064 µM) in data set [4]; 0.013 µg/mL (≈ 0.0333 µM) in data set [5]; 3.1 µg/mL (≈ 7.94 µM) in data set [6]. Further, the MIC in [7] was 3.1 µg/mL (≈ 7.94 µM); in data set [8] it was 0.8 µg/mL (≈ 2.05 µM); in [9], 0.1 µg/mL (≈ 0.256 µM); in data set [10], 0.1 µg/mL (≈ 0.256 µM); in data set [11], 3.1 µg/mL (≈ 7.94 µM); in [12], 0.2 µg/mL (≈ 0.512 µM). Further, the MIC in data set [14] was 0.05 µg/mL (≈ 0.128 µM); in [15] it was 0.05 µg/mL (≈ 0.128 µM); in data set [16], 0.013 µg/mL (≈ 0.0333 µM); in data set [17], 1.6 µg/mL (≈ 4.1 µM). Half-maximal inhibition in [13] (IC50) required 60 µg/mL (≈ 154 µM).
Molecule `NC1CCCN(c2cc3c(cc2F)c(=O)c(C(=O)O)cn3C2CC2)C1` (stereo unspecified) showed an IC50 in data set [13] of 560 µg/mL (≈ 1620 µM). The molecule further gave a No effect dose in [18] of 100 mg. In data set [19], the PTD50 is given as over 100 mg.
For the molecule `COc1c(N2CC(C)NC(C)C2)c(F)c(N)c2c(=O)c(C(=O)O)cn(C3CC3)c12` (stereo unspecified), the MIC in [1] was determined as 0.1 µg/mL (≈ 0.247 µM); in data set [2], 3.1 µg/mL (≈ 7.66 µM); in [3], 0.8 µg/mL (≈ 1.98 µM); in data set [4], 0.1 µg/mL (≈ 0.247 µM); in data set [5], 0.025 µg/mL (≈ 0.0618 µM); in data set [6] it was 3.1 µg/mL (≈ 7.66 µM). Also, the MIC was 1.6 µg/mL (≈ 3.96 µM) in data set [7]; 0.4 µg/mL (≈ 0.989 µM) in data set [8]; 0.2 µg/mL (≈ 0.495 µM) in data set [9]; 0.2 µg/mL (≈ 0.495 µM) in data set [10]; 1.6 µg/mL (≈ 3.96 µM) in data set [11]; 0.4 µg/mL (≈ 0.989 µM) in data set [12]. The minimal inhibitory concentration (MIC) in data set [14] was 0.1 µg/mL (≈ 0.247 µM); in [15] it was 0.2 µg/mL (≈ 0.495 µM); in data set [16] it was 0.05 µg/mL (≈ 0.124 µM); in data set [17], 0.8 µg/mL (≈ 1.98 µM). Further, in data set [18], the No effect dose is on record as 100 mg. The same molecule returned a PTD50 in data set [19] of over 100 mg.
Take `CCNCC1CCCN(c2c(F)cc3c(=O)c(C(=O)O)cn(C4CC4)c3c2OCC)C1` (stereo unspecified): the MIC in [1] was 0.2 µg/mL (≈ 0.463 µM); in [2] it was over 3.1 µg/mL; in data set [3], over 3.1 µg/mL; in [4], 0.1 µg/mL (≈ 0.232 µM); in [5], 0.05 µg/mL (≈ 0.116 µM); in data set [6], 3.1 µg/mL (≈ 7.18 µM). Besides, the MIC in [7] was determined as 3.1 µg/mL (≈ 7.18 µM); in data set [8], 0.4 µg/mL (≈ 0.927 µM); in data set [9], 1.6 µg/mL (≈ 3.71 µM); in [10], 0.8 µg/mL (≈ 1.85 µM); in [11], 3.1 µg/mL (≈ 7.18 µM); in data set [12] it was 3.1 µg/mL (≈ 7.18 µM). Further, the MIC in data set [14] stood at 0.8 µg/mL (≈ 1.85 µM); in [15], 0.2 µg/mL (≈ 0.463 µM); in data set [16] it was 0.1 µg/mL (≈ 0.232 µM); in [17], 0.4 µg/mL (≈ 0.927 µM). In addition, the midpoint of inhibition in data set [13], the IC50, lay at 460 µg/mL (≈ 1070 µM).
`O=C(O)c1cn(C2CC2)c2cc(N3CCNCC3)c(F)cc2c1=O` [CIPROFLOXACIN]: the minimum inhibitory concentration (MIC) stood at 3.1 µg/mL (≈ 9.36 µM) in data set [1]; 0.4 µg/mL (≈ 1.21 µM) in [2]; 0.1 µg/mL (≈ 0.302 µM) in [3]; 0.8 µg/mL (≈ 2.41 µM) in data set [4]; 0.2 µg/mL (≈ 0.604 µM) in [5]; 3.1 µg/mL (≈ 9.36 µM) in [7]. The minimal inhibitory concentration (MIC) in [11] came to 0.8 µg/mL (≈ 2.41 µM); in data set [12], 0.1 µg/mL (≈ 0.302 µM); in data set [14], 0.025 µg/mL (≈ 0.0754 µM); in [15], 0.8 µg/mL (≈ 2.41 µM); in [16], 1.6 µg/mL (≈ 4.83 µM); in data set [17] it was 1.6 µg/mL (≈ 4.83 µM). Besides, the No effect dose in data set [18] is given as 100 mg. Besides, the PTD50 in data set [19] is 172 mg.
Turning to `CC1(CN)CCN(c2cc3c(cc2F)c(=O)c(C(=O)O)cn3C2CC2)C1` (stereo unspecified), the minimum inhibitory concentration (MIC) in data set [6] was determined as 6.3 µg/mL (≈ 17.5 µM); in [7], 6.3 µg/mL (≈ 17.5 µM); in data set [8], 0.2 µg/mL (≈ 0.556 µM); in [11] it was 1.6 µg/mL (≈ 4.45 µM); in [17], 1.6 µg/mL (≈ 4.45 µM). Besides, the No effect dose in data set [18] was determined as 100 mg. In addition, the PTD50 in data set [19] is listed as over 100 mg.
`COc1c(N2CCC(CN)CC2)c(F)cc2c(=O)c(C(=O)O)cn(C3CC3)c12`: the MIC in data set [1] was found to be 0.1 µg/mL (≈ 0.257 µM); in [2], 1.6 µg/mL (≈ 4.11 µM); in data set [3], 0.4 µg/mL (≈ 1.03 µM); in [4], 0.025 µg/mL (≈ 0.0642 µM); in data set [5], 0.05 µg/mL (≈ 0.128 µM); in data set [6] it was 0.8 µg/mL (≈ 2.05 µM). The minimum inhibitory concentration (MIC) in [7] was found to be 0.8 µg/mL (≈ 2.05 µM); in data set [8], 0.4 µg/mL (≈ 1.03 µM); in [9] it was 0.1 µg/mL (≈ 0.257 µM); in data set [10], 0.1 µg/mL (≈ 0.257 µM); in data set [11], 0.4 µg/mL (≈ 1.03 µM); in [12], 0.2 µg/mL (≈ 0.514 µM). Besides, the MIC in [14] was found to be 0.1 µg/mL (≈ 0.257 µM); in [15], 0.05 µg/mL (≈ 0.128 µM); in [16], 0.025 µg/mL (≈ 0.0642 µM); in data set [17], 0.4 µg/mL (≈ 1.03 µM). The same molecule registered an IC50 in data set [13] of 94 µg/mL (≈ 241 µM).
For the molecule `COc1c(N2CCC(N)C2)c(F)c(N)c2c(=O)c(C(=O)O)cn(C3CC3)c12` (stereo unspecified), the minimal inhibitory concentration (MIC) in data set [1] worked out at 0.05 µg/mL (≈ 0.133 µM); in [2], 0.8 µg/mL (≈ 2.13 µM); in data set [3] it was 0.2 µg/mL (≈ 0.531 µM); in data set [4] it was 0.1 µg/mL (≈ 0.266 µM); in data set [5] it was 0.006 µg/mL (≈ 0.0159 µM); in data set [6] it was 3.1 µg/mL (≈ 8.24 µM). Moreover, the MIC in data set [7] worked out at 1.6 µg/mL (≈ 4.25 µM); in data set [8] it was 0.2 µg/mL (≈ 0.531 µM); in data set [9], 0.05 µg/mL (≈ 0.133 µM); in data set [10] it was 0.025 µg/mL (≈ 0.0664 µM); in [11] it was 0.8 µg/mL (≈ 2.13 µM); in data set [12] it was 0.1 µg/mL (≈ 0.266 µM). Moreover, the MIC in data set [14] was 0.025 µg/mL (≈ 0.0664 µM); in [15], 0.05 µg/mL (≈ 0.133 µM); in data set [16] it was 0.05 µg/mL (≈ 0.133 µM); in data set [17], 0.8 µg/mL (≈ 2.13 µM). This molecule also showed a No effect dose in [18] of 100 mg. The molecule also returned a PTD50 in data set [19] of over 100 mg.
